# Assay results as given in the EternaBench riboswitch data.
# Test system: MS2 coat protein
# Experiment: apparent Kd, MS2 coat protein; higher = weaker binding; RNA-MaP array; FMN 200 µM where present
# Summary of the method: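 Binding was read on Illumina sequencing-chip clusters where stalled E. coli RNA polymerase had transcribed each design. A titration of SNAP-549-labelled MS2 coat protein began at 0.7 or 1.5 nM and doubled to 3 µM, once without ligand and once with constant ligand, in 100 mM Tris-HCl pH 7.5, 80 mM KCl, 4 mM MgCl2, BSA, DTT, yeast tRNA and Tween-20. The apparent Kd is the median of filtered per-cluster binding-curve fits, based on green signal normalised to red-channel RNA signal and control-cluster median Fmax.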
# [1] = designed as: OFF switch for flavin mononucleotide, no ligand
# [2] = ligand present: flavin mononucleotide, designed as: OFF switch for flavin mononucleotide
# [3] = designed as: ON switch for flavin mononucleotide, no ligand
# [4] = ligand present: flavin mononucleotide, designed as: ON switch for flavin mononucleotide
Sequence,apparent Kd [1],apparent Kd [2],apparent Kd [3],apparent Kd [4]
CAGGUAGACUGAGGAUAUACAAUAAAGACCUAGUCUAUCUAGGUCUCUACAUGAGGAUCACCCAUGUAGAAGGCAGUCUGCCUG,0.016 µM,0.0183 µM,–,–
CAGGUAGACUGAGGAUAUACAUGACUUAGUCUAUCUAGGUCUAAAAUCACAUGAGGAUCACCCAUGUAGAAGGCAGUCUGCCUG,0.0176 µM,0.0242 µM,–,–
CAGUAAUUCGAAGGAUAUGGUUACAUGAGGAUCACCCAUGUAUUUUUUGUGAUCUUAAAAUUGAUCCAGAAGGUCGAAUUACUG,0.177 µM,0.373 µM,–,–
CAGUACUGAGGAUAUACAUGAGGAUCACCCAUGUGUCUAAAGUAGGAUACUACUAUUAGUAGAAGGCAGUACUG,0.0121 µM,0.0149 µM,–,–
CAGUGCAAUGUAGGAUAUGCUCAGGAAUACUGAGCAGAAGGACAUGAGGAUCACCCAUGUACUAUGAAAGAUAAUAAAGCACUG,0.0135 µM,0.0182 µM,–,–
CAGUGCAAUGUAGGAUAUGCUCAGGAUAACUGAGCAGAAGGACAUGAGGAUCACCCAUGUCAAAUGAAAGAUAAUAAAGCACUG,0.0143 µM,0.0178 µM,–,–
CAUAUACAUGAGGAUCACCCAUGUGAGGAUAUGCUUUAUUAUUAUUAUUAUUAUUGUUGCAGAAGGUACAUUAC,0.0242 µM,0.0206 µM,–,–
CAUAUAGUAGUGAGGAUAUGCGAAUAUAUAAUUAAGUAGAAGGCACAUGAGGAUCACCCAUGUAUAUUGUAAAG,0.0206 µM,0.0206 µM,–,–
CAUAUGUGCGGAGGAUAUGGGUGAAUCGGAUCGACAUGAGGAUCACCCAUGUAGCUCUUUGGCAUCUAGAAGGCCGGAUGAACG,–,–,0.0259 µM,0.111 µM
CAUGUACGUGAGGAUAUGGUGGCGACGAGCCGGCUAGAAGGCACAACAUGAGGAUCACCCAUGUCUUGGAUCUA,0.114 µM,0.374 µM,–,–
CAUGUUAUACAGGAUAUCCGUAUGUAAUUCGUCGGAGAAGGGUAUACAUGAGGAUCACCCAUGUAUUCCUAGCU,0.0161 µM,0.0208 µM,–,–
CAUUAACAUGAGGAUCACCCAUGUGAGGAUAUGAUAUUACUAGGACGGCUGUGAUCAAUCAGAAGGCACAUCUU,0.025 µM,0.03 µM,–,–
CAUUAAUUCAUUAUAGUAAUUAUACAGGAUAUGUUACAUGAGGAUCACCCAUGUAUUCAUGGUAUACAGAAGGGUAAUACUAGA,0.0126 µM,0.0139 µM,–,–
CAUUAAUUGAUUAUUGUAUUUAUACAGGAUAUGUAACAUGAGGAUCACCCAUGUAUACAUGGGAAACAGAAGGGUAUUUAUAGA,0.0319 µM,0.0255 µM,–,–
CAUUAGCGAGGAUAUACAUGAGGAUCACCCAUGUGAUCCUAAGGCUGAUCAAGCCUAUGUAGAAGGCGCAAAUC,0.593 µM,0.0836 µM,–,–
CAUUGCGGAGGAUAUAGGCCGUAAUACAUGAGGAUCACCCAUGUGCCGCUGUAUAAUUCCCUAGAAGGUUGCCAUC,0.0154 µM,0.0157 µM,–,–
CAUUGGUAAGGAUAUGCACCGAUCUCCGAAAGGAGAUCGGUGCAGAAGGUACAUGAGGAUCACCCAUGUUGAUG,0.0271 µM,0.0639 µM,–,–
CCACGUCCCAUUAACAUGAGGAUCACCCAUGUCAAAAGACAUGAGGAUAUGGUACCUAAUUGGUACCAGAAGGCAUGGACGUGG,–,–,0.691 µM,0.114 µM
CCAGAGGAGUAGGAUAUAGGCCGCCAUCGGCGCCUAGAAGGGCUCACAUGAGGAUCACCCAUGUGAUGUUAGUU,0.0175 µM,0.02 µM,–,–

Sequence,apparent Kd [1],apparent Kd [2],apparent Kd [3],apparent Kd [4]
CCAGAUAUGUGAGGAUAUAGAGUGGAAUACACUCUAGAAGGUAUGUGAAAACAUGAGGAUCACCCAUGUCAUUGAUUAUCUGGA,–,–,0.026 µM,0.0275 µM
CCAGCGCGUGUGAGGAUAUGCUGGUCCUUGGAUCAGCAGAAGGCACAUGAGGAUCACCCAUGUGAGUGCGUUGG,0.0157 µM,0.0472 µM,–,–
CCAGCGUAUGUGAGGAUAUGCUGGUCCUUGGAUCAGCAGAAGGCACAUGAGGAUCACCCAUGUAGAGACGUUGG,0.027 µM,0.0298 µM,–,–
CCAGGCUGUGUGAGGAUAUGCUGGUCCUUGGAUCAGCAGAAGGCACAUGAGGAUCACCCAUGUGAGGAGCUUGG,0.0202 µM,0.0988 µM,–,–
CCAUAACAUGAGGAUCACCCAUGUCGACUAAAUCAAGGAUAUGGGAACGCGCAAGCAAAACCAGAAGGUGAGGUCC,–,–,0.255 µM,0.236 µM
CCAUCGAGUGUGAGGAUAUGCUGGUCCUUGGAUCAGCAGAAGGCACAUGAGGAUCACCCAUGUGGAGACGGUGG,0.0601 µM,0.286 µM,–,–
CCAUCGAGUGUGAGGAUAUGCUGGUCCUUGGAUCAGCAGAAGGCACAUGAGGAUCACCCAUGUGGAUACGGUGG,0.031 µM,0.235 µM,–,–
CCAUGACAAAGUCAUGGAUAACGAACAUGAGGAUCACCCAUGUAGGAUAUGCUACUCAAAGAGUAGCAGAAGGACAUGUGCCUU,0.0361 µM,0.263 µM,–,–
CCAUUCAGAGGAUAUGCGCAUAGAUAAGACUUUUUUUCUUAACAUGAGGAUCACCCAUGUAGAAGGCUGUAACC,0.0197 µM,0.0186 µM,–,–
CCCACGAAAGUCGAACGAUGUACGAGAAGGACAAUAACAUGACAUGAGGAUCACCCAUGUGCCAUGUAGGAUAUCGUACAUGGG,0.00855 µM,0.00817 µM,–,–
CCCACGCAUGAGAAGGGACAGGCGUGCAAUUCGACAUGAGGAUCACCCAUGUCAGGAUAUCAGUUAAGGUGGGCAGAACCAAUG,0.0169 µM,0.0767 µM,–,–
CCCGAGUUAGGAUAUCGGACCGGUCCGCGCGGACUGGCAAUUGAGAAGGAACAUGAGGAUCACCCAUGUGAGUA,0.0255 µM,0.0523 µM,–,–
CCCGGGUUUGUGAGGAUAUGCCCGGGUAAACCCGGGUAGAAGGCACAUGAGGAUCACCCAUGUAAGGGCCCGGG,0.0167 µM,0.017 µM,–,–
CCCUACGUUUCGUAGCAGUGUCAUCGAGAAGGCCCUGACAUGAGGAUCACCCAUGUUGUUACAUGGGAGGAUAUCGAUGAUCCC,–,–,0.0186 µM,0.00547 µM
CCCUCAACAUGAGGAUCACCCAUGUAGGAUAUCGCUAUUGUAAUCAUGAAACAUGAUUACAAUAGCGAGAAGGACAUAUGUAAA,0.0274 µM,0.14 µM,–,–
CCCUCAACAUGAGGAUCACCCAUGUAGGAUAUCGCUAUUGUAAUCAUGAAACAUGAUUACAAUAGCGAGAAGGACAUAUGUCCC,0.0138 µM,0.0154 µM,–,–
CCCUCACAUGAGGAUCACCCAUGUCAGGAUAUUCAAAGCGCAAAUGCGCCAAAUGCAGGAAGAAGGGACGUGCC,0.0151 µM,0.0205 µM,–,–
CCCUGAGACUGGUUAAUUGGCUGAUAGGAUAUCCUCGGACAUGAGGAUCACCCAUGUUAACUAUUGGAGAAGGGUCAGCGAAAG,–,–,0.445 µM,0.181 µM
CCCUUUAGAGGAUAUACAUGAGGAUCACCCAUGUCUUGGGUCCGGCCUGAUCUGGUACGUAGAAGGCUGUUGGU,0.187 µM,0.158 µM,–,–

Sequence,apparent Kd [1],apparent Kd [2],apparent Kd [3],apparent Kd [4]
CCGAAUAAGCAGGAUAUCGAAUCGGAGACGAUUCGAGAAGGGUUAACAUGAGGAUCACCCAUGUUCCUUAACGG,0.0191 µM,0.0208 µM,–,–
CCGAAUAUGCAGGAUAUCGUAUCGGAAACGAUACGAGAAGGGCAAACAUGAGGAUCACCCAUGUUCCUUAACGG,0.0186 µM,0.0202 µM,–,–
CCGACGAAAGUCGAACGAUGUAGCAGAAGGACAUGAGGAUCACCCAUGUCAGCUGUAACAGCCAUGUAGGAUAUGCUACAUCGU,0.00428 µM,0.00585 µM,–,–
CCGCAAAUGGAGGAUAUCGUAUCGGAUACGAUACGAGAAGGCUAUACAUGAGGAUCACCCAUGUGUCCUAGCGG,0.0135 µM,0.0183 µM,–,–
CCGCAGUGUCUUCAGAAGACAUGAGGAUCACCCAUGUACCAGGAGGAUAUAGUGCGCUUUCCGCGCUAGAAGGCUUGGAUAUAG,0.115 µM,0.0708 µM,–,–
CCGCAUAUGGAGGAUAUCGUAUCGGAAACGAUACGAGAAGGCUAAACAUGAGGAUCACCCAUGUUCCUUAACGG,0.0181 µM,0.0181 µM,–,–
CCGCGCAUAGGAUAUUAAUCUCACGACAUGAGGAUCACCCAUGUAACUCUGUGUGCGAUCUAAGAAGGGUGGGCUU,0.0288 µM,0.024 µM,–,–
CCGGAAACGGGUAGCUGACAUGAGGAUCACCCAUGUGAAUCACAGGAUAUGGAUCCUAAUUGGAUCCAGAAGGGUGUCAGCUAC,–,–,1.02 µM,0.125 µM
CCGGAAAUGAAGGAUAUAGGCGUCGAUAGACUCCUAGAAGGUCAUACAUGAGGAUCACCCAUGUGUCCUACCGG,0.0165 µM,0.0298 µM,–,–
CCGGAAGGUUAGGAUAUGCUUCCACAUAUCUAAGCAGAAGGAACCACAUGAGGAUCACCCAUGUUUAUGGGCCG,0.262 µM,0.261 µM,–,–
CCGGAAGUACAGGAUAUCGUAUCGGAAACGAUACGAGAAGGGUAUACAUGAGGAUCACCCAUGUGUCCUACCGG,0.0287 µM,0.0279 µM,–,–
CCGGAAUUACAGGAUAUAGGAGUCGAUAGACACCUAGAAGGGUAGACAUGAGGAUCACCCAUGUGUCCUACCGG,0.273 µM,0.182 µM,–,–
CCGGCUGCUGUGAGGAUAUGCCUGUGGGUCCGCGGGCAGAAGGCACAUGAGGAUCACCCAUGUCCUGCGGUCCC,0.0271 µM,0.0283 µM,–,–
CCGGUAAAGGAGGAUAUAGGAGUCGAUAGACACCUAGAAGGCCUGACAUGAGGAUCACCCAUGUGUCCUUCCGG,0.0177 µM,0.0767 µM,–,–
CCGUCGCACCAGAAGGCGUGAUCCACUGCGGCACGAGGAUAUGGUACAUGAGGAUCACCCAUGUCGCGAUGGAAAGCAAUCACG,–,–,0.151 µM,0.0241 µM
CCUAAGGACACAGGAUAUAGCGUGGCGGCUGGACUCCAACGGCGAACGGCGCUAGAAGGGUGACCACAUGAGGAUCACCCAUGU,–,–,0.495 µM,0.206 µM
CCUAAGGACACAGGAUAUAGCGUGGUGGCUGGGCUCCAACGACAAGCGGCGCUAGAAGGGUGACCACAUGAGGAUCACCCAUGU,–,–,0.754 µM,0.218 µM
CCUAUGUGAGGAUAUCACUGGUCUUCUCACUGGAUGAUUAGUGAGAAGGCACAUGAGGAUCACCCAUGUCGGUG,0.656 µM,0.451 µM,–,–
